We go through 9 molecules from ChEMBL document CHEMBL4373687, “Introducing nitrogen atoms to amidoalkylindoles: potent and selective cannabinoid type 2 receptor agonists with improved aqueous solubility” (Medchemcomm, 2019).

The target in data set [1] is T1, Cannabinoid receptor 2 (Homo sapiens, UniProt P34972). The experiment in a line: Agonist activity at human CB2-receptor expressed in CHO-K1 cells coexpressing G-alpha16 at 10 uM by Fluo-4-AM dye based calcium mobilization assay. The data set is classed as functional, cell-based. An outline of the steps: (§1)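 CHO-K1 cells stably co-expressing Gα16 and human CB1 or CB2, seeded 24 h. Loaded with 2 μM fluo-4 AM in HBSS (with sulfinpyrazone, pH 7.4) at 37 °C for 45 min. Compound added and calcium fluorescence recorded (ex 485/em 525 nm). CP55940 positive control, DMSO negative control. Compounds with >50% activation at 10 μM got eight-point curves in triplicate, sigmoidal fit for EC50.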

The target in data set [2] is T1, Cannabinoid receptor 2. The data set can be described thus: Agonist activity at human CB2-receptor expressed in CHO-K1 cells coexpressing G-alpha16 by Fluo-4-AM dye based calcium mobilization assay. The data set is classed as functional, cell-based. To be noted: cho-k1. On the technique in general: Calcium assays in cells follow changes in intracellular calcium, usually with a dye or a luminescent sensor.

For data set [3], the target named is T1, Cannabinoid receptor 2. The data set can be described thus: Antagonist activity at human CB2-receptor expressed in CHO-K1 cells coexpressing G-alpha16 at 10 uM pre-incubated for 10 mins and later treated with 100 nM CB-receptor agonist, CP55940 by Fluo-4-AM dye based calcium mobilization assay. The data set is classed as functional, cell-based. The procedure, abridged: (§2)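 CHO-K1 cells stably co-expressing Gα16 and human CB1 or CB2, loaded with 2 μM fluo-4 AM in HBSS pH 7.4 at 37 °C for 45 min. Pre-incubated with compound for 10 min at room temperature, then CP55940 added at 100 nM. Peak calcium read over 60 s (ex 485/em 525 nm). Rimonabant positive control. Actives got eight-point curves in triplicate, sigmoidal fit for IC50.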

For data set [4], the target named is T2, Cannabinoid receptor 1 (Homo sapiens, UniProt P21554). The experiment in a line: Antagonist activity at human CB1-receptor expressed in CHO-K1 cells coexpressing G-alpha16 at 10 uM pre-incubated for 10 mins and later treated with 100 nM CB-receptor agonist, CP55940 by Fluo-4-AM dye based calcium mobilization assay. The data set is classed as cell-based. The procedure, abridged:
as §2

The target of data set [5] is T2, Cannabinoid receptor 1. The experiment in a line: Agonist activity at human CB1-receptor expressed in CHO-K1 cells coexpressing G-alpha16 by Fluo-4-AM dye based calcium mobilization assay. The data set is classed as cell-based. To be noted: cho-k1.
The target of data set [6] is T2, Cannabinoid receptor 1. The experiment in a line: Agonist activity at human CB1-receptor expressed in CHO-K1 cells coexpressing G-alpha16 at 10 uM by Fluo-4-AM dye based calcium mobilization assay. The data set is classed as cell-based. To be noted: cho-k1, 10 µM. An outline of the steps: as §1
Data set [7] has as its target T1, Cannabinoid receptor 2. The experiment in a line: Antagonist activity at human CB2-receptor expressed in CHO-K1 cells coexpressing G-alpha16 pre-incubated for 10 mins and later treated with 100 nM CB-receptor agonist, CP55940 by Fluo-4-AM dye based calcium mobilization assay. The data set is classed as functional, cell-based. An outline of the steps: as §2
The target in data set [8] is T2, Cannabinoid receptor 1. The data set can be described thus: Antagonist activity at human CB1-receptor expressed in CHO-K1 cells coexpressing G-alpha16 pre-incubated for 10 mins and later treated with 100 nM CB-receptor agonist, CP55940 by Fluo-4-AM dye based calcium mobilization assay. The data set is classed as cell-based. An outline of the steps:
as §2

T2 sequence (P21554 whole entry): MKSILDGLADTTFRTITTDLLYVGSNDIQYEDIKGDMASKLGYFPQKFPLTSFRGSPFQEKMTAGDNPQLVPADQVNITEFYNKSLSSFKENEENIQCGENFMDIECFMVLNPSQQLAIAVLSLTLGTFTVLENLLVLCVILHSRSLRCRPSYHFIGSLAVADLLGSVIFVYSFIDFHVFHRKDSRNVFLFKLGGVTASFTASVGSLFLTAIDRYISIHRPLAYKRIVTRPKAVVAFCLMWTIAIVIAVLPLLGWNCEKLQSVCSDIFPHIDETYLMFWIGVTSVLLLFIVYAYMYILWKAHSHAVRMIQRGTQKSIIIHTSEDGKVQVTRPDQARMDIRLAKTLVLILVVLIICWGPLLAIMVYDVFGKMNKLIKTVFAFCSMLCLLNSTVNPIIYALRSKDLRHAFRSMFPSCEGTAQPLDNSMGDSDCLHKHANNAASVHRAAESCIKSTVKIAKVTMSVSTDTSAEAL
T1 sequence (P34972 whole entry): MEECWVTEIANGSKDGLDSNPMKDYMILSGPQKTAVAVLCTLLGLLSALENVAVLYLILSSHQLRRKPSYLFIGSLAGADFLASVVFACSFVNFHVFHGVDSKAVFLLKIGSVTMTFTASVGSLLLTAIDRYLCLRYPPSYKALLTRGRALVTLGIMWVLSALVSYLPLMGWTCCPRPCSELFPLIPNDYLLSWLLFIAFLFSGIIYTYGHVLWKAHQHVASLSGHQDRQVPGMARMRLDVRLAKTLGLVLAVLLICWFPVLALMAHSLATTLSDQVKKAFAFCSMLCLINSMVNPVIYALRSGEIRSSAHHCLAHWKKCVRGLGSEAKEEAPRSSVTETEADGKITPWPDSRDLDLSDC

Regarding `O=C(NC12CC3CC(CC(C3)C1)C2)c1c[nH]c2ncccc12`, the Activity in data set [1] and in data set [6] was less than 50% throughout. In addition, the EC50 entry in data set [2] and in data set [5] was “Not Active” throughout. In addition, the inhibition (as a rule, how much of the control response was suppressed) in data set [3] is more than 50%. The inhibition at 10 µM in data set [4] was less than 50%. Also, the results for the IC50 in data set [7] (read-out: IC50) and in data set [8] were 6.5 µM and “Not Active”, respectively.
As to `O=C(NC12CC3CC(CC(C3)C1)C2)c1c[nH]c2cccnc12`, the Activity in data set [1] and in data set [6] was less than 50% throughout. In addition, the EC50 result in data set [2] and in data set [5] was “Not Active” in each case. Also, the inhibition in data set [3] was less than 50%. Further, the inhibition at 10 µM in data set [4] is less than 50%. The IC50 result in data set [7] (cho-k1) and in data set [8] was “Not Active” in each case.
Consider `CCCCCn1c(C(=O)NC23CC4CC(CC(C4)C2)C3)cc2cnccc21`, for which the Activity in data set [1] and in data set [6] was less than 50% each time. In addition, the EC50 entry in data set [2] and in data set [5] was “Not Active” each time. Besides, the inhibition in data set [3] was less than 50%. In addition, the inhibition at 10 µM in data set [4] is less than 50%. Besides, the IC50 entry in data set [7] (cho-k1) and in data set [8] was “Not Active” throughout.
Turning to `O=C(NC12CC3CC(CC(C3)C1)C2)c1nc2ccccc2n1CCN1CCOCC1`, the Activity in data set [1] and in data set [6] was less than 50% each time. The EC50 entry in data set [2] and in data set [5] was “Not Active” each time. Moreover, in data set [3], the inhibition is more than 50%. The inhibition at 10 µM in data set [4] is less than 50%. The IC50 – broadly, the concentration that gives 50% inhibition – in data set [7] (read-out: IC50) was 0.036 µM; in data set [8], “Not Active”.
As for `O=C(NC12CC3CC(CC(C3)C1)C2)c1cn(CCN2CCOCC2)c2ccncc12`, the Activity in data set [1] and in data set [6] was less than 50% throughout. Further, the EC50 entry in data set [2] and in data set [5] was “Not Active” throughout. The inhibition in data set [3] is less than 50%. Also, the inhibition at 10 µM in data set [4] was less than 50%. The IC50 result in data set [7] (cho-k1) and in data set [8] was “Not Active” throughout.
In the case of `O=C(NC12CC3CC(CC(C3)C1)C2)c1cc2cnccc2n1CCN1CCOCC1`, the Activity in data set [1] and in data set [6] was less than 50% in each case. The EC50 entry in data set [2] and in data set [5] was “Not Active” throughout. Besides, the inhibition in data set [3] is less than 50%. Besides, the inhibition at 10 µM in data set [4] is less than 50%. Further, the IC50 entry in data set [7] (cho-k1) and in data set [8] was “Not Active” each time.
For `O=C(NC12CC3CC(CC(C3)C1)C2)c1cn(CCN2CCOCC2)c2cccnc12`, the Activity in data set [1] and in data set [6] was less than 50% in each case. For the same molecule, the EC50 entry in data set [2] and in data set [5] was “Not Active” in each case. For the same molecule, the inhibition in data set [3] was less than 50%. The inhibition at 10 µM in data set [4] is less than 50%. Moreover, the IC50 result in data set [7] (cho-k1) and in data set [8] was “Not Active” throughout.
As to `O=C(NC12CC3CC(CC(C3)C1)C2)c1c[nH]c2ccncc12`, the Activity in data set [1] and in data set [6] was less than 50% in each case. Also, the EC50 result in data set [2] and in data set [5] was “Not Active” throughout. The inhibition in data set [3] is less than 50%. In addition, in data set [4], the inhibition at 10 µM was less than 50%. For the same molecule, the IC50 result in data set [7] (cho-k1) and in data set [8] was “Not Active” throughout.
With `O=C(NC12CC3CC(CC(C3)C1)C2)c1cc2ncccc2n1CCN1CCOCC1`, the Activity in data set [1] and in data set [6] was less than 50% each time. In addition, the EC50 result in data set [2] and in data set [5] was “Not Active” in each case. Further, in data set [3], the inhibition was less than 50%. Moreover, the inhibition at 10 µM in data set [4] was less than 50%. In addition, the IC50 entry in data set [7] (cho-k1) and in data set [8] was “Not Active” throughout.
